Test results: paper PMC2943143 (Biochemical pharmacology, 2010)
Where “and” joins values, the source holds several entries; their conditions need not be identical. Identical values can stand only once. Entries after “also recorded” stand apart in the source; their conditions may differ.

Assays:
human pol κ = target: T1, human pol κ (Homo sapiens, UniProt Q9UBT6); assay: Pol assay, pol κ; assay type: biochemical; conditions: for Ki: pol κ
T1 sequence (Q9UBT6 1-560 limits assumed): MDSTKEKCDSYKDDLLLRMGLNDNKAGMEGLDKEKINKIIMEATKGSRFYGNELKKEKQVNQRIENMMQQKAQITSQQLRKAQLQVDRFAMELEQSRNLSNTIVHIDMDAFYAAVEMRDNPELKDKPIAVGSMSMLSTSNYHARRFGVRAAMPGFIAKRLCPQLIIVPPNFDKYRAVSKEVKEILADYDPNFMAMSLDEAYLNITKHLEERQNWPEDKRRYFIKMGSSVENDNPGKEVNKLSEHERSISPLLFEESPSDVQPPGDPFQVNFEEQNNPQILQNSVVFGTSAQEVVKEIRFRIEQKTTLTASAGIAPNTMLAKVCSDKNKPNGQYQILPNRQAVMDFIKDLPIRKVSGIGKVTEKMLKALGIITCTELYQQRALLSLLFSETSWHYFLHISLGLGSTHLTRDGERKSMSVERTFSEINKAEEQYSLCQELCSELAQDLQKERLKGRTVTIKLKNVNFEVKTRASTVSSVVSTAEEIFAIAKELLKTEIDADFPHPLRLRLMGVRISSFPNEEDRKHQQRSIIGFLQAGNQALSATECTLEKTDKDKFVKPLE
How it was run: (§1)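 Test compound was dissolved in DMSO and sonicated 30 s. It was preincubated with enzyme (0.05 unit final) in 50 mM Tris-HCl pH 7.5, 1 mM DTT, 50% glycerol and 0.1 mM EDTA at 0 °C for 10 min. This was added to each enzyme's standard reaction mix with poly(dA)/oligo(dT)18 (A/T = 2/1) template-primer and dTTP substrate, then incubated at 37 °C for 60 min. Activity is given as % of inhibitor-free control.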

rat pol β = rat pol β (Rattus norvegicus, UniProt P06766); assay: Pol assay, rat pol β; assay type: biochemical; conditions: for Ki: pol β, Dixon plot
How it was run: as §1

human pol δ = human pol δ (Homo sapiens, UniProt P28340); assay: Pol assay, human pol δ; assay type: biochemical
Sequence of human pol δ (P28340 whole entry): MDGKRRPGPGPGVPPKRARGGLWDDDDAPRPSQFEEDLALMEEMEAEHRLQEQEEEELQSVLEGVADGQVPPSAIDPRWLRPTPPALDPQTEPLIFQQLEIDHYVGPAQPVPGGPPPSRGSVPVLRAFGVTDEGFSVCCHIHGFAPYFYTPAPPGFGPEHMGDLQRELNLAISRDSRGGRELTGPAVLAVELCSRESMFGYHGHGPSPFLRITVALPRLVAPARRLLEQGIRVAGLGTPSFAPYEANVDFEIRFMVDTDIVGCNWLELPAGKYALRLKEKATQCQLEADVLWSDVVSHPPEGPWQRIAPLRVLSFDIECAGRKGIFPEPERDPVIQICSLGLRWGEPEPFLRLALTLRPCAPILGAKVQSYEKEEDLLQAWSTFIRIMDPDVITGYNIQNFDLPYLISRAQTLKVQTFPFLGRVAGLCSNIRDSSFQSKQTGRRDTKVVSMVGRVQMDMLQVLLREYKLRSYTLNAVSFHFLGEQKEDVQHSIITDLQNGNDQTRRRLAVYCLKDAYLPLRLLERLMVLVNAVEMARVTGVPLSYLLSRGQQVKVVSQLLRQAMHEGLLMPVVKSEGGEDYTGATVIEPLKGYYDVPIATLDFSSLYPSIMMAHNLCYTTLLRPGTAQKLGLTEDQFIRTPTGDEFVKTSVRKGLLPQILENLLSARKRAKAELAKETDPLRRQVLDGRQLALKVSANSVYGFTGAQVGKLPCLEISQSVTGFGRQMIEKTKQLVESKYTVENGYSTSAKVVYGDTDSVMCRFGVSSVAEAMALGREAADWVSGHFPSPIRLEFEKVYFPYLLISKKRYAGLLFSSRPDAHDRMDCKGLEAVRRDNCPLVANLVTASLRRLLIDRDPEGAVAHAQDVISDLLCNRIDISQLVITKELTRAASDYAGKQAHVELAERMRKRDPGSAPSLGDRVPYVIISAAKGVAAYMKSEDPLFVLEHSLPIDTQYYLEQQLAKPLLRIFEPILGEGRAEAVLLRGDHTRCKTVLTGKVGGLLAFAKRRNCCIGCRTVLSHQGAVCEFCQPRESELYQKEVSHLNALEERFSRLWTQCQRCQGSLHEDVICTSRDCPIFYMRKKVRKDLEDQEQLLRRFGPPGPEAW
How it was run: as §1

mouse pol ι = mouse pol ι (Mus musculus, UniProt Q6R3M4); assay: Pol assay, mouse pol ι; assay type: biochemical
Sequence of mouse pol ι (Q6R3M4 whole entry): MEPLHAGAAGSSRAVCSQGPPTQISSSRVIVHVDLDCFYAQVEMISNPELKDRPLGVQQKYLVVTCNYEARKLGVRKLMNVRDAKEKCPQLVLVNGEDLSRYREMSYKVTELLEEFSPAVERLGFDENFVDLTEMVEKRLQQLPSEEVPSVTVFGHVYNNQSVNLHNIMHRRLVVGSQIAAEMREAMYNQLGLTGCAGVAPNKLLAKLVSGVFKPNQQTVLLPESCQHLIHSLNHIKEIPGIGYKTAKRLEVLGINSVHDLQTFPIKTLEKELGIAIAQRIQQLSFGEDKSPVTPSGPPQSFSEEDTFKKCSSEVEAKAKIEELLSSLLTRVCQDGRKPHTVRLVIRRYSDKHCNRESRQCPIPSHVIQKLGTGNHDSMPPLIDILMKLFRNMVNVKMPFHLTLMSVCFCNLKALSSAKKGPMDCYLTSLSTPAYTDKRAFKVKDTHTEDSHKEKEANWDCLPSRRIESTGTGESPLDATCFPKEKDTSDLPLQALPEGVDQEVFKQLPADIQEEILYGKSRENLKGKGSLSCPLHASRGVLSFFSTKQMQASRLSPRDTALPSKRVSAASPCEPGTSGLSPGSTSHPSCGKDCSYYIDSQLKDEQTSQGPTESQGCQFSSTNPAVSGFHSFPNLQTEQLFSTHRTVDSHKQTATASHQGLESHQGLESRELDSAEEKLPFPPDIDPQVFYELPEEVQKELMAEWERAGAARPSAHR
How it was run: as §1

human pol γ = human pol γ (Homo sapiens, UniProt P54098); assay: Pol assay, human pol γ; assay type: biochemical; conditions: 100 and 1,000 nM PGG, Fig. 1C; compared with B- and Y-family pols
Sequence of human pol γ (P54098 whole entry): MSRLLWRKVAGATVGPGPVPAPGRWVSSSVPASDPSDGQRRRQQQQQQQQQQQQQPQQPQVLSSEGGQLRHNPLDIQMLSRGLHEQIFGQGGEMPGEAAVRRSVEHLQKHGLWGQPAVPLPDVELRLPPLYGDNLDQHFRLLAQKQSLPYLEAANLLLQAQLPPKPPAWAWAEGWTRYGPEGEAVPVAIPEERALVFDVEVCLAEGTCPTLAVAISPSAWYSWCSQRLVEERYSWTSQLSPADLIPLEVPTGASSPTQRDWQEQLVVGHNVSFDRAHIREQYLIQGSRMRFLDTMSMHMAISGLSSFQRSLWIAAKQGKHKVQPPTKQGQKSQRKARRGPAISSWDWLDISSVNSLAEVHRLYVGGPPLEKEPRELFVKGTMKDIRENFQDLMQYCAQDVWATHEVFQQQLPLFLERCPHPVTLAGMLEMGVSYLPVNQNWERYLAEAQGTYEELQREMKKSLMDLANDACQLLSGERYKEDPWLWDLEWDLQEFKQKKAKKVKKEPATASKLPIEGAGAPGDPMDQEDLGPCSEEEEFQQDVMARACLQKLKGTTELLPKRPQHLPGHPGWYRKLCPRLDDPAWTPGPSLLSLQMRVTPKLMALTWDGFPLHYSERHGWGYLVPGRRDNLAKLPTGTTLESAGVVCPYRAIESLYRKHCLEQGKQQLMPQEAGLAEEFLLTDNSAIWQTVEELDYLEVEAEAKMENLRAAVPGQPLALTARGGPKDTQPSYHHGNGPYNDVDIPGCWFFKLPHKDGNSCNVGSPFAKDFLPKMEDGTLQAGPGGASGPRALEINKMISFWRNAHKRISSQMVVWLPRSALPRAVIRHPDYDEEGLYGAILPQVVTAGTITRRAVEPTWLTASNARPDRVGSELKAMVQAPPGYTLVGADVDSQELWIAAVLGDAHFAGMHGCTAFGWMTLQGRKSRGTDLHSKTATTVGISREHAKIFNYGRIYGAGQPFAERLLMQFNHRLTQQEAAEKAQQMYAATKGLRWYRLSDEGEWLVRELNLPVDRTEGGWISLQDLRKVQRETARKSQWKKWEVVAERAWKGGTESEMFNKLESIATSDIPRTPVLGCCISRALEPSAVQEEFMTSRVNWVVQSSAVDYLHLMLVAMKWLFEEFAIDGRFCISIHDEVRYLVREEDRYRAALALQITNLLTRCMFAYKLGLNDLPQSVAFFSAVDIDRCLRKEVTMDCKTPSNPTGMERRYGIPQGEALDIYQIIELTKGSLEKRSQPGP
How it was run: as §1

[1] = target: human pol λ (full-length, residues 1–575) (Homo sapiens, UniProt Q9UGP5); assay: Pol assay, full-length human pol λ; assay type: biochemical; conditions: 100 and 1,000 nM PGG, Fig. 1C
Sequence of human pol λ (full-length, residues 1–575) (Q9UGP5 whole entry, the tested form may be a part): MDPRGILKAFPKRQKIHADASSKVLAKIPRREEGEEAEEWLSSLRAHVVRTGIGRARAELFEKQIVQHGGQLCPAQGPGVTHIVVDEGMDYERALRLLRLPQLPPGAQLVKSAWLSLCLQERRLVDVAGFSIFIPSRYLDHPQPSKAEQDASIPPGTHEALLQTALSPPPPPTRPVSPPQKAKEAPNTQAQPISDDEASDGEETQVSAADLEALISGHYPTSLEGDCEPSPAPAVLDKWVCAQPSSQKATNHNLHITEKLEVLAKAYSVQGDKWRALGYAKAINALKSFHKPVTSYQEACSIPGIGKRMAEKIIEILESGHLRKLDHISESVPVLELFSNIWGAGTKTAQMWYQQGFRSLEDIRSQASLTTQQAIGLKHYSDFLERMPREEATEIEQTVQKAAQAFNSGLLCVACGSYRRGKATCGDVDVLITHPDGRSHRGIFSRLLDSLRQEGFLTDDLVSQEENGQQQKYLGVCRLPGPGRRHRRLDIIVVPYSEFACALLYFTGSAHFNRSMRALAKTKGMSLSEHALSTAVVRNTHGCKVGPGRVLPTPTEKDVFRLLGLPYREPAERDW
How it was run: as §1

rice pol λ = rice pol λ (Oryza sativa subsp. japonica, UniProt Q67VC8); assay: Pol assay, rice pol λ; assay type: biochemical; conditions: supplemental Fig. S1A
How it was run: as §1

Taq pol = Taq pol (Thermus aquaticus, UniProt P19821); assay: Pol assay, Taq pol; assay type: biochemical; conditions: supplemental Fig. S1A
How it was run: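 Taq polymerase used poly(dA)/oligo(dT)18 (A/T = 2/1) template-primer and dTTP substrate. Test compound in sonicated DMSO was preincubated with enzyme (0.05 unit final) in 50 mM Tris-HCl pH 7.5, 1 mM DTT, 50% glycerol and 0.1 mM EDTA at 0 °C for 10 min. The mixture was then added to standard reaction mix and incubated at 74 °C for 60 min. Activity is given as % of untreated control.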

calf primase of pol α = assay: Primase assay; assay type: biochemical; conditions: highest tested concentration 1 μM, supplemental Fig. S1B
human telomerase = human telomerase (Homo sapiens, UniProt O14746); assay: Telomerase assay; assay type: biochemical; conditions: highest tested concentration 1 μM, supplemental Fig. S1B
T7 RNA polymerase = T7 RNA polymerase (Escherichia phage T7, UniProt P00573); assay: T7 RNA polymerase assay; assay type: biochemical; conditions: highest tested concentration 1 μM, supplemental Fig. S1B
Sequence of T7 RNA polymerase (P00573 whole entry): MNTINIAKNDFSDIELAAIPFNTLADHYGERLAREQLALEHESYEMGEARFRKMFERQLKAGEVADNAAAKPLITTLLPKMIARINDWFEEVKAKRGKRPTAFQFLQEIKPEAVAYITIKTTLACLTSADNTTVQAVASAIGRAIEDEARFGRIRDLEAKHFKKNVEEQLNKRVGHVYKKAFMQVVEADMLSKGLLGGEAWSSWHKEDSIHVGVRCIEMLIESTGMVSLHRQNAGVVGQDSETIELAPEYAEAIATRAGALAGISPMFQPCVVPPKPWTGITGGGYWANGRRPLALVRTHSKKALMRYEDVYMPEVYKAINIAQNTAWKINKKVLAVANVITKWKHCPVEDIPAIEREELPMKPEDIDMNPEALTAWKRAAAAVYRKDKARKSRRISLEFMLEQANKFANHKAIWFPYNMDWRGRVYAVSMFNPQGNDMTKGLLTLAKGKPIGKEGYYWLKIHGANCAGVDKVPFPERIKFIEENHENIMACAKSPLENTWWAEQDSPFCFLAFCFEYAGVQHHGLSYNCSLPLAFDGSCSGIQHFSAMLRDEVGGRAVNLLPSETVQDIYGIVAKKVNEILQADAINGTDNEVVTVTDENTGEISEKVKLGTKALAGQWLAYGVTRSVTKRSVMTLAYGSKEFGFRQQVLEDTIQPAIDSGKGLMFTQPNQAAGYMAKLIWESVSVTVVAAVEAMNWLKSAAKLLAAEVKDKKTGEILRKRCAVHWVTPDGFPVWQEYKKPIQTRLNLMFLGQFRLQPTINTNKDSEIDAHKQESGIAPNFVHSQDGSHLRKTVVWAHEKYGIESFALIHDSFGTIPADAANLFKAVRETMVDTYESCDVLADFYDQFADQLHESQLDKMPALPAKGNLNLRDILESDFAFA

[2] = target: mouse IMP dehydrogenase (type II) (Mus musculus, UniProt P24547); assay: IMP dehydrogenase assay; assay type: biochemical; conditions: highest tested concentration 1 μM, supplemental Fig. S1B
Sequence of mouse IMP dehydrogenase (type II) (P24547 whole entry): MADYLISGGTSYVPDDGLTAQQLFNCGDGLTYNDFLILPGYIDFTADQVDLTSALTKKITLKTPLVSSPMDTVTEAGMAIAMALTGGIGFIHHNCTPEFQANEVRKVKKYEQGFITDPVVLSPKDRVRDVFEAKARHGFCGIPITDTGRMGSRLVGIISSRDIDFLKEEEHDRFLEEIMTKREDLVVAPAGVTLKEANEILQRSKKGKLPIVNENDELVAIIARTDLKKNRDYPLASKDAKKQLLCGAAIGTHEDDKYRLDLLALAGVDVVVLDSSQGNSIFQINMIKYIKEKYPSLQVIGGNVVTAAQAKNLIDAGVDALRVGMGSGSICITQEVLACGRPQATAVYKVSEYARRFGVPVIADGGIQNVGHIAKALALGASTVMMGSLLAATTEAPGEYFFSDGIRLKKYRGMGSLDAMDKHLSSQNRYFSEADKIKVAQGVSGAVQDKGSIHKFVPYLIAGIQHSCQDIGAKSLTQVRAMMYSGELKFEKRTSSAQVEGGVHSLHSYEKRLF

bovine DNase I = bovine DNase I (Bos taurus, UniProt P00639); assay: DNase I assay; assay type: biochemical; conditions: highest tested concentration 1 μM, supplemental Fig. S1B
How it was run: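 Topoisomerases I and II were purified from human placenta, and DNase I came from bovine pancreas. Each activity was measured in a standard assay following the supplier's specifications.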

[3] = system: calf thymus double-stranded DNA (dsDNA); assay: Thermal transition of DNA; assay type: binding; conditions: 15 μM compound, calf thymus dsDNA 6 μg/ml, pH 7.0
How it was run: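 Calf thymus dsDNA (6 μg/ml) in 0.1 M sodium phosphate pH 7.0 with 1% DMSO was tested with or without test compound, with ethidium bromide as intercalator control. Samples were equilibrated at 78 °C for 10 min, then raised 1 °C every 2 min. Absorbance was recorded on a spectrophotometer with a thermoelectric cell holder, and compound-only absorbance was subtracted to give Tm.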

Aminopeptidase N = conditions: read-out: IC50, Aminopeptidase N; cited from earlier work
Neutral endopeptidase = conditions: read-out: IC50, Neutral endopeptidase; cited from earlier work
[4] = target: Angiotensin converting enzyme; conditions: read-out: IC50, Angiotensin converting enzyme; cited from earlier work
[5] = target: HIV reverse transcriptase; conditions: read-out: IC50, HIV reverse transcriptase; cited from earlier work
isolated nuclei = conditions: cited from earlier work
[6] = system: mouse Lewis lung cancer allografts; conditions: dose-dependent in the range of 4 and 20 mg/kg, syngenic mice; cited from earlier work
[7] = system: human DU145 prostate cancer (PCa) xenografts; conditions: cited from earlier work
[8] = unchanged at 30, 60 and 90 nM PGG

With `O=C(OC[C@H]1O[C@@H](OC(=O)c2cc(O)c(O)c(O)c2)[C@H](OC(=O)c2cc(O)c(O)c(O)c2)[C@@H](OC(=O)c2cc(O)c(O)c(O)c2)[C@@H]1OC(=O)c1cc(O)c(O)c(O)c1)c1cc(O)c(O)c(O)c1` [PGG, 1,2,3,4,6-penta-O-galloyl-β-D-glucose] as the compound, how does the IC50 (human pol κ) read?
Its IC50 is 30 nM.

And the “Mode of Inhibition, pol κ, DNA template-primer” value (human pol κ)?
The value was “Non-competitive for DNA template-primer”.

And the “Mode of Inhibition, pol κ, dNTP” value (human pol κ)?
Its value is “Non-competitive for dNTP”.

And the “effect on pol κ activity” value (human pol κ; 100 and 1,000 nM PGG, Fig. 1C)?
Its value is “significantly inhibit”.

What about the Ki (human pol κ; with respect to DNA template-primer) of the same compound?
The Ki was 9.3 nM.

And the Ki (human pol κ; with respect to dNTP)?
Its Ki is 15.1 nM.

And the “effect of 0.05% NP-40 on the inhibitory effect on pol κ” value (human pol κ; PGG 10 and 100 nM, supplemental Table S1)?
The value was “not reversed”.

And the “effect of poly(rC) or BSA on the inhibitory effect on pol κ” value (human pol κ; poly(rC) 50 μM, BSA 200 μg/ml)?
Its value is “neither poly(rC) nor BSA influenced”.

And the IC50 (rat pol β; IC50, pol β, poly(dA)/oligo(dT)18 and dTTP, 0.05 unit enzyme)?
Its IC50 is 108 to 160 nM.

What about the Ki (rat pol β; for the DNA template-primer) of the same compound?
Its Ki is 20.1 nM.

And the Ki (rat pol β; for the dNTP substrate)?
Its Ki is 23.8 nM.

What about the “effect of 0.05% NP-40 on the inhibitory effect on pol β” value (rat pol β; PGG 100 nM and 200 nM, supplemental Table S1) of the same compound?
The value was “not reversed”.

What about the “Mode of Inhibition, pol β, DNA template-primer” value (rat pol β; double reciprocal plots) of the same compound?
Its value is “competitively; also recorded: Competitive for DNA template-primer”.

What about the “Mode of Inhibition, pol β, dNTP” value (rat pol β; double reciprocal plots) of the same compound?
The value was “competitively; also recorded: Competitive for dNTP”.

What about the “effect of poly(rC) or BSA on the inhibitory effect on pol β” value (rat pol β; poly(rC) 50 μM, BSA 200 μg/ml) of the same compound?
Its value is “neither poly(rC) nor BSA influenced”.

And the “apparent Vmax of pol β, DNA template-primer” value (rat pol β; [8])?
Its value is 111 pmol/h.

And the “apparent Vmax of pol β, dNTP substrate” value (rat pol β; [8])?
The value was 62.5 pmol/h.

And the “effect on pol δ activity” value (human pol δ; 100 and 1,000 nM PGG, Fig. 1C)?
The value was “significantly inhibit”.

And the IC50 (human pol δ; IC50, pol δ, range stated for replicative pols (α, δ and ε) together)?
Its IC50 is < 100 nM and 13 to 66 nM.

And the IC50 (mouse pol ι)?
The IC50 was 30 to 45 nM.

What about the “effect on pol ι activity” value (mouse pol ι; 100 and 1,000 nM PGG, Fig. 1C) of the same compound?
Its value is “significantly inhibit”.

And the “inhibitory activity on pol γ (family A)” value (human pol γ)?
Its value is “lower”.

And the “effect on pol λ activity” value [1]?
Its value is “not affected; also recorded: not sensitive”.

And the “effect on rice pol λ activity” value (rice pol λ)?
Its value is “not influenced”.

And the “effect on Taq pol activity” value (Taq pol)?
The value was “not influenced”.

And the “effect on calf primase of pol α activity” value (calf primase of pol α)?
Its value is “did not suppress”.

What about the “effect on human telomerase activity” value (human telomerase) of the same compound?
Its value is “did not suppress”.

What about the “effect on T7 RNA polymerase activity” value (T7 RNA polymerase) of the same compound?
The value was “did not suppress”.

And the “effect on mouse IMP dehydrogenase (type II) activity” value [2]?
The value was “did not suppress”.

And the “effect on bovine DNase I activity” value (bovine DNase I)?
The value was “did not suppress”.

What about the “effect on melting temperature (Tm) / thermal transition of dsDNA” value [3] of the same compound?
Its value is “no effect”.

And the IC50 (Aminopeptidase N)?
The IC50 was 6500 nM.

What about the IC50 (Neutral endopeptidase) of the same compound?
Its IC50 is 12500 nM.

And the IC50 [4]?
Its IC50 is 73100 nM.

And the IC50 [5]?
The IC50 was > 100000 nM.

And the “inhibition of DNA replicative synthesis compared with aphidocolin” value (isolated nuclei)?
Its value is “superior efficacy”.

And the “in vivo growth of Lewis lung cancer allografts” value [6]?
Its value is “suppresses”.

And the “in vivo growth of DU145 xenografts” value ([7]; daily intra-peritoneal injection 20 mg/kg body weight, nude mice)?
The value was “suppresses”.

What about the “effect on body weight” value ([7]; mouse, in vivo) of the same compound?
Its value is “without evident adverse effect”.
